# Compounds with a hit are over-represented: about 5.5% of the library has one in this group of screens.
# STAT3 act = increases IL-6 driven STAT3 reporter signal. U3A cells, IL-6 STAT3-luciferase reporter, luminescence; 100% = signal with IL-6 EC80 alone. activation (% of control), % at 5.6 µM. AID 871. hit rate 0.91% among 190,000;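 active = activation above the screen-wide mean of compound activation plus 3 SD, cut at about 130% in these data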;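 note: 0% = background luminescence of wells with medium and substrate only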
#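 Material: STAT3-luciferase reporter U3A cells; Probe or stimulus: IL-6 (33 ng/mL); Incubation: compound pre-incubation 1 h before IL-6, then 6 h stimulation at 37 °C; Technique: luminescence from STAT3-driven luciferase reporter; Evaluation: % activation versus median of IL-6-stimulated wells; Controls: IL-6-only high control.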
# STAT1 act = activators of IFN-gamma induced STAT1 signaling; NIH 3T3 STAT1-luciferase reporter, luminescence; 100% = IFN-gamma alone, no compound; AID 932; hit rate 2.6% among 200,000; activation (% of control), % at 5.5 µM;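 active = activation above the screen-wide mean activation plus 3 SD, cut at about 130% in these data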;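 note: raw ratio to IFN-gamma control signal so 100% means no change and 0% no light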
# STAT3 blocker = STAT3 signaling inhibition | inhibition, % at 5.5 µM | hit rate 0.89% among 190,000 | U3A cells, IL-6 STAT3-luciferase reporter, luminescence; host cell line lacks STAT1;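 active = inhibition above the mean inhibition across all screened compounds plus 3 SD, cut at about 44% in these data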;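 note: 0% = DMSO only wells and 100% = 100 µM nifuroxazide control wells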
# HSV augment = HSV replication enhancement; HSV replication augmentation in cells, fold increase; maximum fold increase; hit rate 0.005% among 220,000; in the data active = maximum fold increase above about 1.5; inconclusive = no clear call, values can overlap the other calls; tested in PC3 cells
# STAT1 blocker = STAT1 signaling inhibition. hit rate 0.35% among 200,000. inhibition, % at 5.5 µM. AID 920. NIH 3T3 STAT1-luciferase reporter, IFN-gamma, luminescence;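 active = inhibition above a set limit, the mean inhibition across all tested compounds plus 3 SD, cut at about 34% in these data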;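 note: 0% = IFN-gamma with DMSO and 100% = IFN-gamma with 300 µM nifuroxazide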
# Cl transport mod = modulates chloride dependent transport by human KCC2. KCC2 cells, thallium flux FluoZin-2 fluorescence. B-score of Tl+ flux slope (higher = more flux/activation; lower = inhibition) at 10 µM. hit rate 2.2% among 190,000;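 active = thallium flux slope and its plate-corrected score both differing from the plate sample mean at a set confidence after two filtering rounds, in either direction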;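 note: slope of fluorescence scaled to starting intensity during 10 to 20 s after thallium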
# Target sequence (Q9H2X9 whole entry, looked up): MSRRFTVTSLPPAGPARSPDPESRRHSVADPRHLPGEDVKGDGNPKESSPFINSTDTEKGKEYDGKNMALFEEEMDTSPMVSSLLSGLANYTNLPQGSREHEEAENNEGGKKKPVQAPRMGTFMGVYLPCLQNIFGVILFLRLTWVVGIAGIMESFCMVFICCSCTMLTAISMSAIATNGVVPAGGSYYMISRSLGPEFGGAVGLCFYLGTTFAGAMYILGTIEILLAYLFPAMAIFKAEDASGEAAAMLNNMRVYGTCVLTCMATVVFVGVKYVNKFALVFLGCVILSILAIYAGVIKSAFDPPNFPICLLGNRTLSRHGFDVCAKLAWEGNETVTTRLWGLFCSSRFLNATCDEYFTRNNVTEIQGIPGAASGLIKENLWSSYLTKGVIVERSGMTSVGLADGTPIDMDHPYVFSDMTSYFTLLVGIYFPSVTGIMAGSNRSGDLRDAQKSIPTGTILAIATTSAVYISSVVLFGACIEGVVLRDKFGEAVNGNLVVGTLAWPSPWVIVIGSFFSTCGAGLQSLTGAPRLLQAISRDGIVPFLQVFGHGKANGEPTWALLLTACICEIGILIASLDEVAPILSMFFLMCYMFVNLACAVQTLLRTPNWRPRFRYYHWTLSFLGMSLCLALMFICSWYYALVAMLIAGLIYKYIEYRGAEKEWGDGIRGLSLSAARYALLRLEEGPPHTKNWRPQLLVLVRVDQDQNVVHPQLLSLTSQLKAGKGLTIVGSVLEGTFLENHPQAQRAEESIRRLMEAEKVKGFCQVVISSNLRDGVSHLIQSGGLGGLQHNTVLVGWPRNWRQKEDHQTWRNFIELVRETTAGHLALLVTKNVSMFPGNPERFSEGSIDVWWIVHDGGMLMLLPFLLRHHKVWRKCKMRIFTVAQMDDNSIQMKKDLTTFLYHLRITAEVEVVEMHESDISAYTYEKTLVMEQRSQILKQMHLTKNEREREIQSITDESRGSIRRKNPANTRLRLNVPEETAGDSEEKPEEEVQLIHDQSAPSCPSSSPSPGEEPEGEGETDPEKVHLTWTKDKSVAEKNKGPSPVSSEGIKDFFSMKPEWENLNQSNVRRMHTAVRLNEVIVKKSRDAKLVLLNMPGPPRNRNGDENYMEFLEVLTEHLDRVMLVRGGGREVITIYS
# KCC2 sec1 = KCC2 (human) modulation, secondary assay | shares compounds with Cl transport mod | HEK293-KCC2, thallium flux, FluoZin2 fluorescence; hits give high values | normalised thallium flux (F/F0 slope) at 10 µM | hit rate 15% among 3,700;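 active = thallium flux slope above the same plate's solvent-only control mean plus 3 SD; inconclusive = the two replicate wells disagree; inactive = no significant difference from solvent-only control wells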
# KCC2 bumet counter = thallium flux persisting under bumetanide in KCC2 cells, counter-screen secondary assay; shares compounds with Cl transport mod; HEK293-KCC2 + bumetanide/ouabain, thallium flux FluoZin2; hits give high values; normalized thallium flux at 10 µM; hit rate 49% among 3,700; AID 1714;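 active = thallium entry rate above the same plate's blocked-transporter control wells by more than 3 SD; inconclusive = the two repeat wells disagree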;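 note: raw slope of fluorescence over initial fluorescence between 10 and 20 s after thallium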
# KCC2 secondary2 = KCC2 (human) modulation, second secondary assay. AID 1715. normalized thallium flux at 10 µM. HEK293-KCC2, thallium flux FluoZin2 fluorescence; actives lie on both sides; F/F0 rise rate, 10–20 s post-thallium. shares compounds with Cl transport mod. hit rate 23% among 3,700;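 active = thallium flux slope more than 3 SD above or below the plate's solvent-only control mean, mostly below; inconclusive = the two repeat wells disagreed; inactive = no significant shift from solvent-only controls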;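 note: raw slope with 0.1% DMSO as baseline and bumetanide as block control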
# HEK293 Tl flux = acts in parental HEK cells, KCC2 counter-screen. shares compounds with Cl transport mod. HEK293 parental cells, thallium flux FluoZin2, ouabain; baseline-ratio fluorescence slope, 10–20 s after thallium. thallium flux rate (normalised fluorescence) at 10 µM. hit rate 46% among 3,700;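 active = thallium flux rate significantly above the same plate's solvent-only control wells, beyond their mean plus 3 SD; inconclusive = the two replicate wells gave conflicting results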
# KCC2 retest ouab = modulates human KCC2 on retest with ouabain | shares compounds with Cl transport mod | HEK293-KCC2, thallium flux FluoZin2 fluorescence; bidirectional: low = inhibitor, high = activator | raw Tl+ flux slope (below DMSO = inhibition, above = activation) at 10 µM | hit rate 48% among 3,700;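 active = thallium flux slope beyond 3 SD from same-plate DMSO control mean in most replicates, usually higher, sometimes lower; inconclusive = repeat tests gave conflicting results; inactive = no significant difference from controls in most replicates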;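 note: slope of initial-normalized fluorescence between seconds 10 and 20 after thallium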
# HEK293 Tl flux2 = parental HEK flux effect, counter-screen 2; shares compounds with Cl transport mod; hit rate 33% among 3,700; thallium flux slope at 10 µM; AID 1718; HEK293 parental, thallium flux FluoZin-2 fluorescence slope;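 active = thallium flux slope above the same plate's solvent-control mean plus 3 SD in both duplicate wells; inconclusive = duplicate wells that disagreed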;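 note: run without ouabain in cells lacking the KCC2 cotransporter; slope of fluorescence scaled to its starting value between 10 and 20 s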
# Starred values were filed as active, the others as inactive; i = inactive; ? = inconclusive; . = no result given.
SMILES,STAT3 act,STAT1 act,STAT3 blocker,HSV augment,STAT1 blocker,Cl transport mod,KCC2 sec1,KCC2 bumet counter,KCC2 secondary2,HEK293 Tl flux,KCC2 retest ouab,HEK293 Tl flux2
CC(C)Nc1nc(NC(C)C)nc(OCCOC(=O)Nc2ccccc2)n1,104.1,98.0,2.3,i,2.2,.,.,.,.,.,.,.
Cc1ccc2nc(-c3ccccc3)c(CN3CCSCC3)n2c1,109.2,93.6,-7.1,i,6.5,-2.11,.,.,.,.,.,.
Cc1cccc(-n2ncc3c(NCc4ccccn4)ncnc32)c1,87.5,112.9,16.3,i,-16.5,1.46,.,.,.,.,.,.
CC(C)NC(=O)c1onc(CSc2ccc(Cl)cc2)c1C(=O)NC(C)C,.,.,.,i,.,2.39*,0.0066,0.00453,0.0272,0.00717,0.017,0.0101
CC(C)NC(=S)N/N=C/c1sc(N2CCCCC2)nc1-c1cccs1,114.4,118.7,-12.8,i,-20.7,3.08*,0.0106,0.0112*,0.0341,0.00988*,0.0249,0.0103
O=C(COc1ccc2ccccc2c1)Nc1cccc(C(=O)Nc2ccccc2C(=O)O)c1,99.4,96.8,-0.3,i,3.6,-4.73*,?,0.00548,0.0239*,?,0.0135*,?
CC(=O)NCCC(=O)N1CCCC(CNC(=O)c2ccc(-c3ccccc3)cc2)C1 (centres undefined),102.5,100.5,-0.5,i,-2.5,-4.5*,0.00775,0.00531,?,0.00596,0.0133*,0.00908
Cc1cccc(NC(=O)C2SC(=Nc3c(C)cccc3C)C(C(=O)N3CCOCC3)=C2N)c1 (centres undefined),109.8,95.4,-11.9,i,5.1,2.06,.,.,.,.,.,.
Cc1cc(C)cc(NC(=O)c2cccn2-c2ncc(C(F)(F)F)cc2Cl)c1,106.6,104.8,-2.1,i,-5.3,.,.,.,.,.,.,.
CCCCC(CCC(=O)O)(C(=O)OCC)c1csc(Nc2ccccc2)n1 (centres undefined),99.3,104.4,6.4,i,-5.0,-3.9*,0.00774,0.00652,0.0343,0.00659,0.0165*,0.0103
COc1ccc(NS(=O)(=O)c2cc(-c3nnnn3C)ccc2OC)cc1,104.8,90.8,-2.8,i,10.1,-0.00276,.,.,.,.,.,.
CCn1c(-c2cc(-c3ccc(C)cc3)nc3ccccc23)n[nH]c1=S,104.0,104.4,-3.1,i,-4.9,7.91*,?,0.0491*,0.0359,0.0155*,0.039*,0.0175*
O=C(Nc1cccc2ccccc12)N1CC=C(c2ccccc2)CC1,103.5,95.9,2.9,i,4.4,.,.,.,.,.,.,.
Cc1oc(-c2cc(F)ccc2F)nc1CN(C)Cc1ccc2nccnc2c1,102.3,100.6,-0.3,i,-2.4,0.704,.,.,.,.,.,.
O=C(CSc1nnc(NC(=O)c2ccco2)s1)Nc1ccccc1,104.6,101.7,-6.0,i,-1.7,0.0224,.,.,.,.,.,.
CC1OC(OC2C(OC3C(O[C@H]4CC[C@]5(C)C6C=C[C@]78OC[C@@]9(CC[C@@H](C)[C@H](C)C97)[C@H](O)C[C@@]8(C)[C@]6(C)CC[C@H]5C4(C)C)OC(C)C(O)C3O)OC(CO)C(O)C2O)C(O)C(O)C1O (some centres undefined),.,.,.,.,.,27.5*,?,0.0251*,0.0323,0.0426*,?,0.0107
COc1ccc(C(=O)OC/C(O)=C(\C#N)c2nc3ccccc3[nH]2)cc1S(=O)(=O)N1CCOCC1,98.8,106.8,9.7,i,-7.4,0.173,.,.,.,.,.,.
O=C(CSc1nnc(-c2ccncc2)n1-c1ccc(Cl)cc1)NCc1cccs1,100.9,101.1,2.9,i,-1.2,0.494,.,.,.,.,.,.
COc1ccc(CNC(=O)c2csc(Cc3ccc(Cl)cc3)n2)cc1,112.1,100.2,-8.7,.,-0.2,.,0.00594,?,0.0249*,?,0.0152*,0.00964
Cc1ccc(C(O)c2nc3ccccc3n2C(C)C)cc1 (centres undefined),91.2,98.4,13.3,.,1.8,.,.,.,.,.,.,.
O=C1c2ccccc2C(Nc2ccc(S(=O)(=O)N3CCCCC3)cc2)N1Cc1ccco1 (centres undefined),105.7,103.7,-2.2,i,-4.1,-5.14*,0.00679,0.00428,?,0.0062*,0.0143*,0.00984
CS(=O)(=O)c1ccc2nc(NC(=O)c3ccc(=O)[nH]c3)sc2c1,.,.,.,i,.,-0.647,.,.,.,.,.,.
C=CCC(=O)N1CCCC(CNC(=O)c2ccc(-c3ccccc3)cc2)C1 (centres undefined),99.2,101.7,5.3,i,-3.5,-5.52*,0.00807,0.00634,0.0306,0.0076,0.0144*,0.0111
CCOc1cc(C2NN=C(c3ccccc3)S2)ccc1OCc1ccccc1Cl (centres undefined),107.5,136.4*,-0.9,i,-40.7,6.02*,0.00851,0.00453,0.0307,0.00766,0.0187,0.0102
C=CCNC(=S)NC(=O)c1ccc(C)c(Br)c1,98.1,125.2,10.5,i,-29.9,40*,0.0185*,0.0925*,0.041,?,0.0641*,0.0215*
SMILES,STAT3 act,STAT1 act,STAT3 blocker,HSV augment,STAT1 blocker,Cl transport mod,KCC2 sec1,KCC2 bumet counter,KCC2 secondary2,HEK293 Tl flux,KCC2 retest ouab,HEK293 Tl flux2
CCOC(=O)C1=NN(C(=O)c2cccc(Br)c2)C(O)(C(C)(C)C)C1 (centres undefined),.,.,.,i,.,107*,0.0481*,0.126*,0.052*,?,0.0989*,0.0394*
CC1CC(NC(=O)/C=C/C(=O)O)CC(C)(C)C1 (centres undefined),.,.,.,i,.,0.256,.,.,.,.,.,.
CCCCOc1ccc(-c2nnn(CC(=O)NCCc3c[nH]c4ccccc34)n2)cc1,103.2,109.0,1.9,i,-10.1,.,.,.,.,.,.,.
CCc1nn(CCCC(=O)N2CCc3ccccc3C2)c(=O)c2cc3occc3n12,98.5,99.0,6.2,i,-0.6,-5.84*,0.0075,0.00602,0.0305,0.00624,0.0143*,0.0102
NC(=S)N=Nc1c(O)n(CCCl)c2ccc(Br)cc12,.,.,.,i,.,28.7*,0.0165*,0.0693*,0.0378,0.0301*,0.0418*,0.0147*
Cc1ccccc1NC(=O)C(=O)N/N=C/c1cccc(Br)c1,84.4,96.4,20.0,i,3.4,0.675,.,.,.,.,.,.
CN(C)c1ccc(/C=C/c2ccc3c4ccccc4ccc3[n+]2-c2ccccc2)cc1,34.9,56.4,80.8*,.,46.2*,-3.18*,0.00497,0.00409,0.0239*,?,0.014*,0.0105
O=C1NCCCC1C(=O)Nc1ccccc1C(F)(F)F (centres undefined),99.6,103.0,5.0,i,-3.3,0.614,.,.,.,.,.,.

# Screens (PubChem)
